One test relates to MINO. The test is described as follows: Induction of cell cycle arrest in human MINO cells assessed as increase in 2n cell population measured upto 5000 nM measured for 3 days by propidium iodide staining based flow cytometric analysis. It is filed as functional. As to conditions: time 3.0 day. In general terms: Flow cytometry measures light scatter and fluorescence of single cells or particles in a stream.

The next test concerns MCF7. The experiment in a line: Induction of cell cycle arrest in human MCF7 cells assessed as increase in 2n cell population measured upto 5000 nM measured for 2 to 7 days by propidium iodide staining based flow cytometric analysis. The following applies: time 2-7 day. The test is classed as functional.
The next test deals with Maver1. The experiment in a line: Induction of apoptosis in human MAVER-1 cells assessed as dead cells incubated for 6 days by annexin-V/FITC propidium iodide staining based flow cytometry analysis. It is filed as functional, cell-based. The following applies: dose <= 5000.0 nM, time 6.0 day.
In the next test the test system is SNU-423. The test is described as follows: Antiproliferative activity against human SNU-423 cells assessed as cell growth inhibition incubated for 10 days. It is filed as functional. As to conditions: SNU-423, 240 h, time 10 day.
Another test concerns A101D. The experiment in a line: Antiproliferative activity against human A101D cells assessed as cell growth inhibition incubated for 10 days. It is filed as functional. The following applies: 240 h, time 10 day. The method, boiled down:
(§1)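 Cells kept in RPMI-1640 with 10% FBS, 2 mM L-alanyl-L-glutamine and 1 mM Na pyruvate (or a special medium) at 37°C, 5% CO2. Compound added 24 h after seeding, 10 concentrations in 3.16-fold dilution, 0.1% DMSO final. Medium replaced and cells re-dosed at 168 h; 240 h incubation. Nuclei fixed, dye-stained and imaged. gIC50 = growth midway between untreated and time-zero cell counts, from a 4-parameter fit.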

The nature of test [1]: Antiproliferative activity against human Ri-1 cells assessed as cell growth inhibition incubated for 6 days by celltiter-glo assay. As to conditions: Ri-1, 144 h, time 6 day. The test is classed as functional. The method, boiled down: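 Cells seeded in 384-well plates at an optimized density and held 24 h. CellTiter-Glo luminescence read at Day 0 and Day 6. Four-parameter fit. gIC50 = midpoint of the growth window between DMSO and T0. Curves required ≥1.5 population doublings.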
(In general: ATP-based viability assays read luminescence as a measure of living cells.)

Another test has as its system HT. The test is described as follows: Antiproliferative activity against human HT cells assessed as cell growth inhibition incubated for 10 days. It is filed as functional. The following applies: 240 h, time 10 day. The method, boiled down: (§2)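 Outsourced panel run in 384-well plates. Cells were grown in RPMI-1640/10% FBS or a special medium at 37°C, 5% CO2. Compound was added 24 h after seeding as a 10-point, 3.16-fold series in 0.1% DMSO. Medium was refreshed and cells re-dosed at 168 h, with a time-zero plate kept. At 240 h cells were fixed, nuclei stained and imaged. gIC50 is growth midway between untreated and time zero, from a 4-parameter fit.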

A further test relates to Daoy. The experiment in a line: Antiproliferative activity against human Daoy cells assessed as cell growth inhibition incubated for 10 days. The following applies: 240 h, time 10 day. The test is classed as functional. The method, boiled down: as §2
The test system of the next test is Hs 294T. The experiment in a line: Antiproliferative activity against human Hs294T cells assessed as cell growth inhibition incubated for 10 days. It is filed as functional. The following applies: 240 h, time 10 day. Summed up:
(§3)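 Eurofins panel, 384-well. Cells kept in RPMI-1640 with 10% FBS, 2 mM L-alanyl-L-glutamine and 1 mM Na pyruvate, or in a special medium, at 37°C under 5% CO2. Compound added 24 h after seeding as 10 concentrations in 3.16-fold steps, 0.1% DMSO final. Medium replaced and compound re-dosed at 168 h. After 240 h, cells fixed and nuclei stained for imaging. gIC50 = growth midway between untreated cells and time-zero count.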

Another test relates to HLE. The experiment in a line: Antiproliferative activity against human HLE cells assessed as cell growth inhibition incubated for 10 days. As to conditions: 240 h, time 10 day. The test is classed as functional. Summed up: as §2
The next test deals with SK-N-DZ. The experiment in a line: Antiproliferative activity against human SK-N-DZ cells assessed as cell growth inhibition incubated for 10 days. As to conditions: 240 h, time 10 day. It is filed as functional.
Test [2] deals with Protein arginine N-methyltransferase 5 (Homo sapiens) (UniProt O14744). The test is described as follows: Inhibition of PRMT5 in human Z138 cells assessed as effect on hnRNP level by measuring fold change by LC-MS/MS analysis relative to control. It is filed as cell-based.
Another test relates to ACHN. The experiment in a line: Antiproliferative activity against human ACHN cells assessed as cell growth inhibition incubated for 10 days. It is filed as functional. The following applies: 240 h, time 10 day. The method, boiled down:
as §1

The next test relates to CAL-27. The test is described as follows: Antiproliferative activity against human CAL-27 cells assessed as cell growth inhibition incubated for 10 days. The following applies: CAL-27, 240 h, time 10 day. It is filed as functional. Summed up:
as §1

Another test has as its system COLO 201. The test is described as follows: Antiproliferative activity against human COLO201 cells assessed as cell growth inhibition incubated for 10 days. The test is classed as functional. The following applies: COLO 201, 240 h, time 10 day. The method, boiled down:
as §1

Another test relates to JEG-3. The experiment in a line: Antiproliferative activity against human JEG-3 cells assessed as cell growth inhibition incubated for 10 days. The test is classed as functional. As to conditions: JEG-3, 240 h, time 10 day. Summed up:
(§4)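 Eurofins-panel 10-day assay in 384-well plates. Cells grown in RPMI-1640 with 10% FBS, 2 mM L-alanyl-L-glutamine and 1mM Na pyruvate, or a special medium, at 37°C in 5% CO₂. Compound added 24 h after seeding, 10-point 3.16-fold series in 0.1% DMSO. Medium replaced and compound re-dosed at 168 h. Nuclei fixed and stained after 240 h, then imaged to give a relative cell count. gIC50 is the concentration giving growth midway between untreated and time-zero counts, from a 4-parameter fit.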

In another test the test system is DoTc2-4510. The experiment in a line: Antiproliferative activity against human DoTc2-4510 cells assessed as cell growth inhibition incubated for 10 days. The test is classed as functional. As to conditions: DoTc2-4510, 240 h, time 10 day. The method, boiled down:
as §2

The subject of a further test is SNU1. The experiment in a line: Antiproliferative activity against human SNU1 cells assessed as cell growth inhibition incubated for 10 days. The test is classed as functional. The following applies: SNU1, 240 h, time 10 day.
Another test deals with RCK8. The experiment in a line: Antiproliferative activity against human RCK8 cells assessed as reduction in cell viability. It is filed as functional, cell-based.
The subject of another test is Hs 766. The experiment in a line: Antiproliferative activity against human Hs766T cells assessed as cell growth inhibition incubated for 10 days. It is filed as functional. The following applies: Hs 766, 240 h, time 10 day. Summed up:
as §3

The next test has as its system DOHH-2. The experiment in a line: Antiproliferative activity against human DOHH-2 cells assessed as cell growth inhibition incubated for 6 days by celltiter-glo assay. The test is classed as functional. As to conditions: DOHH-2, 144 h, time 6 day.
The subject of another test is SNB-19. The test is described as follows: Antiproliferative activity against human SNB-19 cells assessed as cell growth inhibition incubated for 10 days. It is filed as functional. As to conditions: SNB-19, 240 h, time 10 day.
The subject of the next test is JAR. The experiment in a line: Antiproliferative activity against human JAR cells assessed as cell growth inhibition incubated for 10 days. The test is classed as functional. As to conditions: 240 h, time 10 day. Summed up: as §4
The subject of the next test is CAPAN-1. The test is described as follows: Antiproliferative activity against human CAPAN-1 cells assessed as cell growth inhibition incubated for 10 days. It is filed as functional. The following applies: CAPAN-1, 240 h, time 10 day. Summed up:
as §1

The next test deals with RKO. The experiment in a line: Antiproliferative activity against human RKO cells assessed as cell growth inhibition incubated for 10 days. The following applies: 240 h, time 10 day. It is filed as functional.
A further test deals with SW948. The test is described as follows: Antiproliferative activity against human SW948 cells assessed as cell growth inhibition incubated for 10 days. It is filed as functional. The following applies: SW948, 240 h, time 10 day.
Test [3] concerns the target Protein arginine N-methyltransferase 5 (Homo sapiens) (UniProt O14744). The test is described as follows: Inhibition of PRMT5 in human Z138 cells assessed as effect on KHSRP level by measuring fold change by LC-MS/MS analysis relative to control. The test is classed as cell-based.
For another test, the system named is U138-MG. The experiment in a line: Antiproliferative activity against human U138-MG cells assessed as cell growth inhibition incubated for 10 days. As to conditions: 240 h, time 10 day. The test is classed as functional.
Test [4] addresses Protein arginine N-methyltransferase 5 (Homo sapiens) (UniProt O14744). The experiment in a line: Inhibition of PRMT5 in p53 knockout human Z138 cells effect on p21 expression at 500 nM incubated for 3 to 11 days by Western blot analysis. The following applies: time 3-11 day. The test is classed as cell-based. In general terms: A western blot detects proteins with antibodies after separation by electrophoresis.

Another test has as its system SW 962. The experiment in a line: Antiproliferative activity against human SW 962 cells assessed as cell growth inhibition incubated for 10 days. As to conditions: SW 962, 240 h, time 10 day. It is filed as functional.
The next test deals with NCI-H446. The experiment in a line: Antiproliferative activity against human NCI-H446 cells assessed as cell growth inhibition incubated for 10 days. The test is classed as functional. As to conditions: NCI-H446, 240 h, time 10 day.

The source made the active and inactive calls. No cut-off for these calls is given here.

As a reminder, the GI50 is the concentration at which growth is held to half of that of the control.

Chain of Protein arginine N-methyltransferase 5 (Homo sapiens) (O14744 whole entry): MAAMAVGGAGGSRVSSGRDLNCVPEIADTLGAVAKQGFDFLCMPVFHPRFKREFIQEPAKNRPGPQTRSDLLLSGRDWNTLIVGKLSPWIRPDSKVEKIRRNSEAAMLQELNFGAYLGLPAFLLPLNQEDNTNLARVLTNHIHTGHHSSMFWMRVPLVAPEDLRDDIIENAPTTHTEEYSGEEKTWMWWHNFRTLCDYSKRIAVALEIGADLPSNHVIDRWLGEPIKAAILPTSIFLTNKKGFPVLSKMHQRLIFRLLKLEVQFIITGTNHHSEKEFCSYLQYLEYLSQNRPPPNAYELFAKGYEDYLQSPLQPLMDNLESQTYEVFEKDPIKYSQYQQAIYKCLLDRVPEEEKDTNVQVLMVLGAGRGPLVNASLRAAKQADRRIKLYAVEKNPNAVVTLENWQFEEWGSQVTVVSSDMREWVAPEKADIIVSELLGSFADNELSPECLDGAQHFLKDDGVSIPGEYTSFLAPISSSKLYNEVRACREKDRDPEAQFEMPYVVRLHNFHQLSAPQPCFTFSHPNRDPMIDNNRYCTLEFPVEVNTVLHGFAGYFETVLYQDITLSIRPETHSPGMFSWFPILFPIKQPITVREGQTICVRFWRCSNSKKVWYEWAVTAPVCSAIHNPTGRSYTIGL

For `CC(=O)N1CCC(Nc2cc(C(=O)NC[C@H](O)CN3CCc4ccccc4C3)ncn2)CC1` [PEMRAMETOSTAT], in the test with MINO, the outcome was inactive. The result in the test on MCF7 was Active. Besides, the Activity entry in the test on Maver1 is “Dose-Dependent Effect”.
As to `O=C(NC[C@H](O)CN1CCc2ccccc2C1)c1ccnc(NC2CCC2)c1`, the GI50 was found to be 66 nM with SNU-423; 190 nM in the test on A101D; 68 nM in [1]; 206 nM with HT; 270 nM in the test on Daoy; 12.3 nM in the test on Hs 294T. Also, the GI50 in the test with HLE was 174 nM; in the test on SK-N-DZ it was 257 nM; with ACHN it was 38.6 nM; in the test with CAL-27, 103 nM; with COLO 201 it was 49.6 nM; in the test with JEG-3, 216 nM. Besides, the 50% growth inhibitory concentration (GI50) with DoTc2-4510 is 95.8 nM; in the test with SNU1 it was 1040 nM; in the test with Hs 766 it was 1120 nM; in the test on DOHH-2 it was 116 nM; in the test with SNB-19, 223 nM; in the test on JAR, 485 nM. Further, the GI50 in the test on CAPAN-1 is 370 nM; in the test on RKO, 772 nM; with SW948, 120 nM; in the test with U138-MG, 43.3 nM; with SW 962 it was 203 nM; with NCI-H446, 570 nM. Moreover, the figures for the fold change (FC) in test [2] and in test [3] were -5.3 and -7.8, respectively. For the same molecule, the outcome in the test on RCK8 was Active. Besides, in test [4], the inhibition entry is “inactive”.

The record behind these values is ChEMBL document CHEMBL5653630, “Activation of the p53-MDM4 regulatory axis defines the anti-tumour response to PRMT5 inhibition through its role in regulating cellular splicing” (Sci Rep, 2018).
